CHOP inh: inhibitors of CHOP induction in ER stress response. CHO-K1 CHOP-promoter luciferase, tunicamycin-induced, 15-18 h. inhibition, % at 10 µM. 220,000 compounds, 3.8% hits;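 active means compounds that reduced the stress-induced luciferase reporter signal by more than about 70% of percent inhibition, limit read from the data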;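 further: 0% = tunicamycin plus vehicle and 100% = wells without tunicamycin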
Wee1 stabilizer: inhibitors of human Wee1 degradation; P30291; HeLa Luc-Wee1K328M stability, luciferase luminescence; 100% = proteasome inhibitor MG132 effect; reporter increase, % at 5 µM; 220,000 compounds, 1.2% hits; AID 1321;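 active means activation above the mean of all tested compounds plus 3 SD, set per screening run, cut at about 8.8% in these data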;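 further: cells exposed to compound for 20 h before luminescence read; 0% = DMSO alone and 100% = MG132 at 30 µM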
Target sequence (P30291 whole entry K328M): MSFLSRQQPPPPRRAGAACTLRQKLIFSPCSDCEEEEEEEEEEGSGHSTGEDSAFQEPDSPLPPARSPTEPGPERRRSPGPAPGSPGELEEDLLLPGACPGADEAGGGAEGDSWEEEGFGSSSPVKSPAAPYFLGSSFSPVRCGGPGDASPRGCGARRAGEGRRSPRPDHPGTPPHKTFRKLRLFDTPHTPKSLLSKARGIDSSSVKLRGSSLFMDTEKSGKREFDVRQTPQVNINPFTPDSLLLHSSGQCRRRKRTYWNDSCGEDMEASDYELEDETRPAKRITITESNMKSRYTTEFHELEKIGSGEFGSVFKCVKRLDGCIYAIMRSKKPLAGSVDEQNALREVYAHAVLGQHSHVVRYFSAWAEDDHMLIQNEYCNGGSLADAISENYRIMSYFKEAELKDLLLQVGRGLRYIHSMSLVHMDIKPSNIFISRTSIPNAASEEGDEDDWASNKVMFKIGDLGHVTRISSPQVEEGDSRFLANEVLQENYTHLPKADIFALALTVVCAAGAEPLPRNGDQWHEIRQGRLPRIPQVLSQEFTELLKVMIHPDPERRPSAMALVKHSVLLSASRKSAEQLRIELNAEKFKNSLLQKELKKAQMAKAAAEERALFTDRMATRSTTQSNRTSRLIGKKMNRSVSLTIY
Rad51 HR inh: Rad51 (human) homologous recombination inhibition. 200,000 compounds, 0.085% hits. AID 1385. inhibition, % at 10 µM. Q06609. hRad51 DNA strand exchange, fluorescence dequenching;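 active means inhibition above 40% at the single screening dose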;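 further: 0% = DMSO control wells and 100% = blanks with heterologous ssDNA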
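Test system: preformed human Rad51 ssDNA filaments. Compound dosing: single dose, 10 µM final compound. Incubation: filaments 15 min 37 °C, then compound 30 min. Technique: FRET fluorescence dequenching, excitation 485 nm, emission 520 nm. Read-out basis: percent inhibition from fluorescence, normalised to plate control and blank means. Benchmarks: plate controls and plate blanks.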
PKD1 kinase inh: PKD1 (human) kinase inhibition | inhibition, % (concentration not given with the values) | Q15139 | PKD1 kinase fluorescence polarization assay | 200,000 compounds, 0.056% hits | AID 797
Arbovirus inh: arbovirus infection inhibition; arbovirus infection cell-based antiviral screen; inhibition, % at 10 µM; 200,000 compounds, 0.37% hits; in the data active means inhibition above about 30%
L major viab: inhibitors of Leishmania major promastigote growth | inhibition, % at 10 µM | Leishmania major promastigotes, resazurin fluorescence viability | AID 1063 | 200,000 compounds, 9% hits;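 further: promastigotes grown with compound for 44 hours at 28 °C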
An asterisk follows results filed as active. Most compounds without a hit are left out; they make up all but 12% or so of the library. Unless noted, no stated cut-off is given here; in the data, active means inhibition above about 50%; inactive means the rest.

Results for O=C(/C=C/c1ccc(S(=O)(=O)N2CCOCC2)cc1)NCc1ccccc1Cl ?
CHOP inh: -23; Wee1 stabilizer: 2; Rad51 HR inh: 0; PKD1 kinase inh: -4; Arbovirus inh: 5; L major viab: 80*

How did CCOC(=O)c1c(NC(=O)COC(=O)C2CC2C)sc(C)c1C (configuration not stated) do in these assays?
CHOP inh: 70*; Wee1 stabilizer: 0; Rad51 HR inh: 0; PKD1 kinase inh: 0; Arbovirus inh: 1; L major viab: 7

What do the screens show for `O=C(COC(=O)c1c2c(nc3ccccc13)CCCCC2)c1ccc(Cl)s1`?
CHOP inh: 47; Wee1 stabilizer: 2; Rad51 HR inh: -3; PKD1 kinase inh: -4; Arbovirus inh: 7; L major viab: 62*

What do the screens show for `Nc1ccc(-n2c(N)c(C(=O)NCc3ccc4c(c3)OCO4)c3nc4ccccc4nc32)cc1`?
Wee1 stabilizer: 0; Rad51 HR inh: -3; PKD1 kinase inh: -8; L major viab: 0

Results for COc1ccc(C(C(=O)NC2CCCCC2)N(C(=O)c2ccccn2)c2cccnc2)cc1 (configuration not stated) ?
CHOP inh: -2; Wee1 stabilizer: 1; Rad51 HR inh: -2; PKD1 kinase inh: -8; Arbovirus inh: 2; L major viab: -3

Results for O=C(CC1S/C(=N/N=C/c2ccco2)NC1=O)Nc1cccc(Cl)c1Cl (configuration not stated) ?
CHOP inh: 94*; Wee1 stabilizer: 0; Rad51 HR inh: -10; PKD1 kinase inh: -5; Arbovirus inh: -15; L major viab: 15

Results for COc1ccc(N2CCN(CC(=O)Nc3cc4c(cc3C(C)=O)OCO4)CC2)cc1 ?
Wee1 stabilizer: 0; PKD1 kinase inh: -9; L major viab: -15

What do the screens show for `C/C(CCC(C)C)=N\Nc1cc(C)c2ccccc2n1`?
CHOP inh: 37; Wee1 stabilizer: 1; Rad51 HR inh: 0; PKD1 kinase inh: 0; Arbovirus inh: -7; L major viab: 67*

How did C=CCn1c(=O)c2c3c(sc2n2c(Nc4ccc(C(=O)OCC)cc4)nnc12)CCCC3 do in these assays?
CHOP inh: 88*; Wee1 stabilizer: 8; Rad51 HR inh: 9; PKD1 kinase inh: -1; Arbovirus inh: -1; L major viab: 94*

What do the screens show for `O=C1C2CCCCC2C(=O)N1c1ccc(NC2CCCCC2)c([N+](=O)[O-])c1` (configuration not stated)?
CHOP inh: 12; Wee1 stabilizer: -3; Rad51 HR inh: 2; PKD1 kinase inh: -6; Arbovirus inh: 6; L major viab: 52*

How did CSc1nc(-c2ccc(F)cc2)cc(=O)[nH]1 do in these assays?
CHOP inh: -2; Wee1 stabilizer: -2; Rad51 HR inh: 7; PKD1 kinase inh: -9; Arbovirus inh: 2; L major viab: -9

Results for COC(=O)c1[nH]c2cc(OC)ccc2c1NC(=O)CN1CCN(c2cccc(C)c2)C(C)C1 (configuration not stated) ?
CHOP inh: 89*; Wee1 stabilizer: -2; Rad51 HR inh: 1; PKD1 kinase inh: -5; Arbovirus inh: -15; L major viab: 32

Results for CC(C)n1c2ccccc2c2nc3ccccc3nc21 ?
CHOP inh: 72*; Wee1 stabilizer: 5; Rad51 HR inh: -4; PKD1 kinase inh: -11; Arbovirus inh: -9; L major viab: 13

What do the screens show for `COc1ccc(NC(=O)c2cccn(CC=C(C)C)c2=O)cc1`?
CHOP inh: -13; Wee1 stabilizer: 1; Rad51 HR inh: -8; PKD1 kinase inh: -11; Arbovirus inh: 17; L major viab: 21

Results for CN1/C(=C\C(=O)c2cncc(Br)c2)C(C)(C)c2ccccc21 ?
CHOP inh: 49; Wee1 stabilizer: -1; Rad51 HR inh: -12; PKD1 kinase inh: -10; Arbovirus inh: -14; L major viab: 91*

Results for O=C(NCCc1ccc(F)cc1)C1CCCCC1 ?
CHOP inh: -21; Wee1 stabilizer: -3; Rad51 HR inh: -5; PKD1 kinase inh: -3; Arbovirus inh: -6; L major viab: -3

Results for Cc1cc(C)n(-c2ccc(C(=O)Nc3nc4ccccc4s3)cc2)n1 ?
CHOP inh: 90*; Wee1 stabilizer: -1; Rad51 HR inh: -4; PKD1 kinase inh: -12; Arbovirus inh: 11; L major viab: -7

Results for Cc1ccc(SCC(=O)Nc2cccc(C(=O)NC(C)(C)C)c2)cc1 ?
CHOP inh: 22; Wee1 stabilizer: 5; Rad51 HR inh: 6; PKD1 kinase inh: -1; Arbovirus inh: -4; L major viab: 95*

Results for OCC[C@@H]1C[C@H](O)[C@@H](O)[C@@]2(CCCCO2)O1 ?
Rad51 HR inh: -2

Results for CCCOc1ccc(C(=O)Nc2ccc(N3CCN(C(C)=O)CC3)cc2)cc1 ?
CHOP inh: 39; Wee1 stabilizer: -1; Rad51 HR inh: 1; PKD1 kinase inh: -6; Arbovirus inh: -1; L major viab: 1

What do the screens show for `COc1cc(C=Nc2cccc(C)c2)c(O)c([N+](=O)[O-])c1`?
CHOP inh: 65; Wee1 stabilizer: 1; Rad51 HR inh: 2; PKD1 kinase inh: -9; Arbovirus inh: -1; L major viab: 68*

How did CC(C)(C)c1ccccc1OCCOCCN1CCCCCC1 do in these assays?
CHOP inh: -14; Wee1 stabilizer: -1; Rad51 HR inh: 2; PKD1 kinase inh: 1; Arbovirus inh: -5; L major viab: 96*

How did CS(=O)(=O)N1CCC(Oc2ccccc2C(=O)NCCCc2cccnc2)CC1 do in these assays?
CHOP inh: -3; Wee1 stabilizer: 3; Rad51 HR inh: -7; PKD1 kinase inh: -6; Arbovirus inh: 3; L major viab: 3

Results for Nc1nc(-c2ccccn2)nc(N)c1Cc1ccc(Cl)cc1Cl ?
CHOP inh: 46; Wee1 stabilizer: 0; Rad51 HR inh: -7; PKD1 kinase inh: -6; Arbovirus inh: -28; L major viab: 101*

How did COc1ccc(N2CCN(CCCNC(=O)c3cc4sccc4n3C)CC2)cc1 do in these assays?
CHOP inh: 23; Wee1 stabilizer: -1; Rad51 HR inh: -8; PKD1 kinase inh: -4; Arbovirus inh: 3; L major viab: 81*

Results for Cc1cc(C)c(C)c(OCCCN(C)C)c1 ?
CHOP inh: 8; Wee1 stabilizer: -1; Rad51 HR inh: 26; PKD1 kinase inh: -11; Arbovirus inh: -12; L major viab: 2

How did Cc1ccc(C(=O)Nc2ccc(F)cc2)o1 do in these assays?
CHOP inh: 17; Wee1 stabilizer: -1; Rad51 HR inh: 1; PKD1 kinase inh: 10; Arbovirus inh: -6; L major viab: 51*

Results for Cc1cc(-c2ccccc2)n2ncnc2n1 ?
CHOP inh: 4; Wee1 stabilizer: 4; Rad51 HR inh: -1

Source: PubChem
